Test results from article PMC7449315 (Journal for Immunotherapy of Cancer, 2020).

Assay: phase I trial: safety and tolerability
Type: in vivo, human
Procedure, shortened: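 Fifteen patients were dosed orally twice daily (three per cohort, 100–800 mg). AEs, DLTs, physical exams, vital signs, ECGs and laboratory chemistry, hematology and coagulation were recorded from first dose to end of treatment. AEs were graded by the investigator using NCI CTCAE v4.03. DLTs were assessed in cycle 1 (days 1–28): grade ≥3 or immune-related non-hematologic events, and grade ≥4 hematologic events.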

[1] = 800 mg two times per day, one patient

NS(=O)(=O)[C@H]1CC[C@](F)(CC[C@H]2c3ccccc3-c3cncn32)CC1 [M4112]
Aspartate aminotransferase increased (600 mg two times per day (n=3)): 0 (0.0) n (%)
Blood alkaline phosphatase increased (600 mg two times per day (n=3)): 1 (33.3) n (%)
Blood creatine phosphokinase increased (600 mg two times per day (n=3)): 0 (0.0) n (%)
Blood creatinine increased (600 mg two times per day (n=3)): 1 (33.3) n (%)
Cough (600 mg two times per day (n=3)): 0 (0.0) n (%)
DLT (600 mg two times per day (n=3)): no DLTs were observed
Decreased appetite (600 mg two times per day (n=3)): 0 (0.0) n (%)
Dehydration (600 mg two times per day (n=3)): 1 (33.3) n (%)
Diarrhea (600 mg two times per day (n=3)): 2 (66.7) n (%)
Dyspepsia (600 mg two times per day (n=3)): 0 (0.0) n (%)
Dysphagia (600 mg two times per day (n=3)): 0 (0.0) n (%)
Fatigue (600 mg two times per day (n=3)): 1 (33.3) n (%)
Fever (600 mg two times per day (n=3)): 0 (0.0) n (%)
Gamma-glutamyl transferase increased (600 mg two times per day (n=3)): 1 (33.3) n (%)
Hypercalcemia (600 mg two times per day (n=3)): 0 (0.0) n (%)
Lipase increased (600 mg two times per day (n=3)): 2 (66.7) n (%)
Lymphocyte count decreased (600 mg two times per day (n=3)): 0 (0.0) n (%)
Maculopapular rash (600 mg two times per day (n=3)): 0 (0.0) n (%)
Nausea (600 mg two times per day (n=3)): 1 (33.3) n (%)
Palmar-plantar erythrodysesthesia syndrome (600 mg two times per day (n=3)): 0 (0.0) n (%)
Platelet count decreased (600 mg two times per day (n=3)): 0 (0.0) n (%)
Tumor pain (600 mg two times per day (n=3)): 1 (33.3) n (%)
Vomiting (600 mg two times per day (n=3)): 1 (33.3) n (%)
median probability of a DLT (Bayesian model estimate) (800 mg): 20.5%
probability of a DLT, 95% credible interval (800 mg): 3.1%–62.2
Abdominal distension (800 mg two times per day (n=3)): 0 (0.0) n (%)
Abdominal pain (800 mg two times per day (n=3)): 0 (0.0) n (%)
Alanine aminotransferase increased (800 mg two times per day (n=3)): 1 (33.3) n (%)
Amylase increased (800 mg two times per day (n=3)): 0 (0.0) n (%)
Anemia of malignant disease (800 mg two times per day (n=3)): 0 (0.0) n (%)
Any AE (800 mg two times per day (n=3)): 3 (100) n (%)
Any SAE (800 mg two times per day (n=3)): 1 (33.3) n (%)
Aspartate aminotransferase increased (800 mg two times per day (n=3)): 2 (66.7) n (%)
Blood alkaline phosphatase increased (800 mg two times per day (n=3)): 1 (33.3) n (%)
Blood creatine phosphokinase increased (800 mg two times per day (n=3)): 1 (33.3) n (%)
Blood creatinine increased (800 mg two times per day (n=3)): 1 (33.3) n (%)
Cough (800 mg two times per day (n=3)): 0 (0.0) n (%)
Decreased appetite (800 mg two times per day (n=3)): 1 (33.3) n (%)
Dehydration (800 mg two times per day (n=3)): 0 (0.0) n (%)
Diarrhea (800 mg two times per day (n=3)): 0 (0.0) n (%)
Dyspepsia (800 mg two times per day (n=3)): 0 (0.0) n (%)
Dysphagia (800 mg two times per day (n=3)): 0 (0.0) n (%)
Fatigue (800 mg two times per day (n=3)): 1 (33.3) n (%)
Fever (800 mg two times per day (n=3)): 1 (33.3) n (%)
Gamma-glutamyl transferase increased (800 mg two times per day (n=3)): 1 (33.3) n (%)
Hypercalcemia (800 mg two times per day (n=3)): 0 (0.0) n (%)
Lipase increased (800 mg two times per day (n=3)): 0 (0.0) n (%)
Lymphocyte count decreased (800 mg two times per day (n=3)): 1 (33.3) n (%)
Maculopapular rash (800 mg two times per day (n=3)): 0 (0.0) n (%)
Nausea (800 mg two times per day (n=3)): 1 (33.3) n (%)
Palmar-plantar erythrodysesthesia syndrome (800 mg two times per day (n=3)): 0 (0.0) n (%)
Platelet count decreased (800 mg two times per day (n=3)): 1 (33.3) n (%)
Tumor pain (800 mg two times per day (n=3)): 0 (0.0) n (%)
Vomiting (800 mg two times per day (n=3)): 0 (0.0) n (%)
time to resolution of the DLT after treatment withdrawal (800 mg two times per day, grade 3 allergic dermatitis with fever and hypotension): ≤ 6 h
DLT during cycle 1 [1]: grade 3 allergic dermatitis
QT prolongation resulting in dose reduction (not a DLT) [1]: grade 2 QT prolongation
Abdominal distension (Total (N=15)): 2 (13.3) n (%)
Abdominal pain (Total (N=15)): 2 (13.3) n (%)
Alanine aminotransferase increased (Total (N=15)): 2 (13.3) n (%)
Amylase increased (Total (N=15)): 2 (13.3) n (%)
Anemia of malignant disease (Total (N=15)): 2 (13.3) n (%)
Any AE (Total (N=15)): 15 (100) n (%)
Any SAE (Total (N=15)): 3 (20.0) n (%)
Aspartate aminotransferase increased (Total (N=15)): 2 (13.3) n (%)
Blood alkaline phosphatase increased (Total (N=15)): 2 (13.3) n (%)
Blood creatine phosphokinase increased (Total (N=15)): 3 (20.0) n (%)
Blood creatinine increased (Total (N=15)): 3 (20.0) n (%)
Cough (Total (N=15)): 3 (20.0) n (%)
Decreased appetite (Total (N=15)): 3 (20.0) n (%)
Dehydration (Total (N=15)): 2 (13.3) n (%)
Diarrhea (Total (N=15)): 3 (20.0) n (%)
Dyspepsia (Total (N=15)): 2 (13.3) n (%)
Dysphagia (Total (N=15)): 2 (13.3) n (%)
Fatigue (Total (N=15)): 5 (33.3) n (%)
Fever (Total (N=15)): 2 (13.3) n (%)
Gamma-glutamyl transferase increased (Total (N=15)): 2 (13.3) n (%)
Hypercalcemia (Total (N=15)): 2 (13.3) n (%)
Lipase increased (Total (N=15)): 3 (20.0) n (%)
Lymphocyte count decreased (Total (N=15)): 2 (13.3) n (%)
Maculopapular rash (Total (N=15)): 2 (13.3) n (%)
Nausea (Total (N=15)): 4 (26.7) n (%)
Palmar-plantar erythrodysesthesia syndrome (Total (N=15)): 2 (13.3) n (%)
Platelet count decreased (Total (N=15)): 2 (13.3) n (%)
Tumor pain (Total (N=15)): 2 (13.3) n (%)
Vomiting (Total (N=15)): 4 (26.7) n (%)
deaths during the dose-escalation phase (all doses): no deaths reported
TEAE fatigue (all patients (N=15)): 33.3%
TEAE nausea (all patients (N=15)): 26.7%
TEAE vomiting (all patients (N=15)): 26.7%
MTD (doses up to 800 mg two times per day): no MTD was defined
RP2D (in vivo): not established
serious TEAE (one patient, 400 mg two times per day cohort, unrelated to treatment): grade 3 disease progression
serious TEAE (one patient, 600 mg two times per day cohort, unrelated to treatment): grade 2 ascites
serious TEAE (one patient, 800 mg two times per day cohort, related to treatment): grade 3 allergic dermatitis
patients who discontinued M4112 treatment due to TEAEs (two of 15 patients): 13.3%
